Source: PubChem BioAssay (Broad Institute)
In the library only some 3.8% were active in any assay of this set; here they are far more common.
FN deposit inh: fibronectin deposition inhibition; actives 0.086% (n = 350,000); AH1F fibroblasts, Alexa488-fibronectin deposition fluorescence, overnight; inhibition, % at 12.6 µM; AID 743247;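 active = mean inhibition across replicates of 30% or more, regardless of how many single replicates reach that level; inconclusive = mean under 30% yet at least half of replicates reach 30%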
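Test system: AH1F fibroblast monolayer depositing Alexa488-labelled fibronectin into matrix. Input: 10000 cells per well. Technique: fluorescence, ex 485 nm, em 525 nm. Buffer or medium: DMEM plus 2% serum, read in PBS. Timing: 1 h cell adhesion before compound, then overnight fibronectin incubation. Compound: single dose, pinned. Read-out basis: inhibition from reduced deposited-fibronectin fluorescence.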
SIRT5 inh: blocks human SIRT5 desuccinylation of peptide; Q9NXA8; Purified SirT5, succinyl-peptide AMC, trypsin-coupled fluorescence; inhibition, % at 15 µM; actives 1.1% (n = 330,000); AID 652115; in the data active = inhibition above about 15%; inconclusive = no clear call, values can overlap the other calls
Target sequence (Q9NXA8 whole entry, looked up): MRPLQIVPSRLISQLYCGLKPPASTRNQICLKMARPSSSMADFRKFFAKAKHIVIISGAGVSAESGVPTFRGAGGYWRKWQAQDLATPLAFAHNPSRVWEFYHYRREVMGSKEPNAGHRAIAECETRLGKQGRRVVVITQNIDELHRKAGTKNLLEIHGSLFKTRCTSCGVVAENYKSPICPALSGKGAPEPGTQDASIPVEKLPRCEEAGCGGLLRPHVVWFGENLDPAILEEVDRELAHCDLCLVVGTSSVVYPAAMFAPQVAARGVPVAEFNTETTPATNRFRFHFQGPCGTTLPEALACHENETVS
FGF22 binding: binders of recombinant human FGF22 by thermal shift | Q9HCT0 | actives 1.5% (n = 340,000) | SYPRO orange fluorescence; percent of sucrose octasulfate shift, DMSO zero | activity (Tm shift, normalised), % at 9.99 µM;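 active = mean Tm shift, scaled 0 neutral to 100 positive control, at about 1.3% or above, every replicate too, limit read from the data; inconclusive = no clear call, values can overlap the other calls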
Target sequence (Q9HCT0 whole entry, looked up): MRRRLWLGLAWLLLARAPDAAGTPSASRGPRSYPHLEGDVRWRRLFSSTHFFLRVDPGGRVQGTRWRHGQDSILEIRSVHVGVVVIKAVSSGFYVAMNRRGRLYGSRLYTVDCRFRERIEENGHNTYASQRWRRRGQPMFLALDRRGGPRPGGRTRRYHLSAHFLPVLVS
DENV2 CPE rescue: DENV2-induced cell death inhibition. actives 1.7% (n = 350,000). DENV2-infected cells, cytopathic effect rescue, plate reader. CPE inhibition, % at 9.99 µM. AID 651640; in the data active = CPE inhibition above about 20%, passing the limit was not always enough; inconclusive = no clear call, values can overlap the other calls; tested in BHK-21 cells
ARNT-TACC3 inh: disrupts binding between human ARNT and TACC3; actives 0.66% (n = 390,000); AID 623870; inhibition, % at 9.99 µM; Q9Y6A5; AlphaScreen His-ARNT PAS-B/GST-TACC3 binding, luminescence; TACC3 fragment carries E629A point mutation;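 active = mean inhibition of replicates at least 50% and at least half of replicates each reaching 50%; inconclusive = half or more replicates reach 50% but mean below 50%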
XiGFP reactiv: activators of X-chromosome reactivation in mouse fibroblasts. XiGFP mouse fibroblasts, % GFP-positive cells imaging, 3 d; cells co-treated with 5-aza-dC sensitizer; scaled so ellipticine positive control = 100%. activation, % at 7.58 µM. actives 0.055% (n = 360,000);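 active = mean normalized replicate activation at least 10% and every replicate at or above 10%; inconclusive = only one of the two criteria met; inactive = mean below 10% and not all replicates reach 10%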
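Material: SV40-immortalized XiGFP fibroblast cells, line 68-5-11 | Buffer or medium: DMEM containing 5-aza-dC | Dosing: One concentration, pinned | Times: 3 d treatment, 15 min room-temperature fixation | Controls: Ellipticine 6 µM positive control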
A number is an active result; i = inactive; ? = inconclusive; nt = no result shown; ! = a repeat was not active.

SMILES	FN deposit inh	SIRT5 inh	FGF22 binding	DENV2 CPE rescue	ARNT-TACC3 inh	XiGFP reactiv
C[C@H](CO)N1C[C@H](C)[C@@H](CN(C)Cc2ccccc2)Oc2ccc(NS(=O)(=O)c3cn(C)cn3)cc2C1=O	nt	i	i	i	i	i
CO[C@H]1CN(C)C(=O)c2cc(NC(C)=O)ccc2OC[C@H](C)N(C(=O)Cc2cccnc2)C[C@@H]1C	i	i	i	i	i	i
CO[C@@H]1CN(C)C(=O)c2cc(NC(=O)Cc3ccccc3)ccc2OC[C@H](C)N(C(C)=O)C[C@@H]1C	i	i	i	i	i	i
C[C@@H]1CN([C@@H](C)CO)C(=O)c2cccc(NS(=O)(=O)c3cccs3)c2O[C@@H]1CN(C)C(=O)Nc1ccccc1	nt	nt	nt	nt	nt	i
Cc1ccc(C(=O)NCCc2cc3ccc(C)c(C)c3[nH]c2=O)cc1[N+](=O)[O-]	i	i	i	50.1	i	i
COCC(=O)N(C)C[C@H]1N[C@@](Cc2ccccc2)(C(=O)OC)[C@H]2C(=O)N(C)C(=O)[C@@H]12	i	i	i	i	i	i
O=C1CSC(=S)N1/N=C/c1ccc(O)c(O)c1O	nt	nt	nt	nt	98	nt
C[C@@H]1CN([C@H](C)CO)C(=O)c2cc(NC(=O)Nc3ccc(F)cc3)ccc2O[C@@H](C)CCCCO[C@H]1CN(C)Cc1ccc(C(F)(F)F)cc1	i	i	i	i	i	i
C[C@@H]1CN([C@@H](C)CO)C(=O)c2cc(NS(=O)(=O)c3ccc(Cl)cc3)ccc2O[C@@H](C)CCCCO[C@@H]1CN(C)C(=O)CCCN(C)C	i	i	i	20.4	i	i
Cc1cc2c(cc1C)C(=O)C(Br)=C(N)C2=O	i	i	i	i	i	i
Cc1ccc2c(c1)c(/C=C/c1cc[n+](C)cc1)c(C)n2C	i	i	i	i	nt	105.8
COc1ccc(-c2cnc3c(c2)C(=O)N([C@@H](C)CO)C[C@H](C)[C@@H](CN(C)Cc2ccccc2)O3)cc1	i	i	i	47.8	i	i
Cc1noc(C)c1NC(=O)N(C)C[C@H]1Oc2c(NC(=O)Nc3ccc(C(F)(F)F)cc3)cccc2C(=O)N([C@@H](C)CO)C[C@@H]1C	nt	i	i	26.7	i	i
CCNS(=O)(=O)c1ccc(CCC(=O)N2CCOCC2)cc1	i	i	i	i	i	i
COc1cccc(C(=O)Oc2ccc(/C=N/NC(=O)c3ccncc3)cc2OC)c1	i	21	i	i	i	nt
O=C(COc1ccccc1)NCC(c1ccco1)N1CCN(c2ccc(F)cc2)CC1 (configuration not stated)	i	18.5	i	i	i	i
O=S(=O)(c1cccc(NC(=S)N2CCN(c3ccc(F)cc3)CC2)c1)C(F)F	i	30.0	i	nt	i	i
COc1ccc2c3c(n(C)c2c1)[C@@H](CO)N(CC1CCOCC1)CC31CN(C(=O)c2cccc(F)c2)C1	nt	nt	nt	nt	nt	i
CN1C(=O)c2cc(NC(=O)c3cccc(F)c3)ccc2OC[C@@H]2O[C@@H](CC(=O)Nc3ccccc3)CC[C@@H]21	i	i	i	i	i	i
CCC(=O)N1[C@@H]2CN(S(=O)(=O)c3ccccc3F)c3ccccc3[C@@H]2[C@@H]1CO	nt	nt	i	?	i	i
COc1ccc(S(=O)(=O)N(C)C[C@H]2Oc3ccc(NC(=O)CCN4CCOCC4)cc3CC(=O)N([C@@H](C)CO)C[C@@H]2C)cc1	i	i	i	i	i	i
O=C(CC(F)(F)F)N1C[C@@H]2[C@H](c3ccccc31)[C@H](CO)N2C(=O)C1CCCC1	i	nt	i	21	i	i
Cn1cc(/C=C/c2cc[n+](C)cc2)c2cc(F)ccc21	nt	i	nt	nt	i	nt
C[C@@H]1CN([C@@H](C)CO)C(=O)c2cc(-c3ccncc3)cnc2O[C@@H]1CN(C)S(=O)(=O)c1ccccc1	nt	i	i	?	i	i
COc1ccc(NC(=S)NNC(=O)c2nnn(-c3ccccc3)c2C)cc1	i	i	i	i	61.9	i
SMILES	FN deposit inh	SIRT5 inh	FGF22 binding	DENV2 CPE rescue	ARNT-TACC3 inh	XiGFP reactiv
c1ccc(-c2nnc(-c3ccccn3)c(-c3ccccn3)n2)nc1	i	i	i	i	nt	i
C[C@H](CO)N1C[C@H](C)[C@H](CN(C)S(=O)(=O)c2ccc(C(F)(F)F)cc2)OCc2ccccc2-c2ccccc2C1=O	i	i	i	33.1	i	i
CCN=c1scc(C)n1/N=C/c1ccc(O)c(O)c1O	i	nt	nt	nt	79.5	nt
CN(C)C(=O)C[C@@H]1CC[C@H]2[C@H](COc3ccc(NC(=O)c4ccc(F)cc4)cc3C(=O)N2C)O1	i	i	i	i	i	i
O=C(Nc1ccccc1F)N1CC(=O)N2[C@H](C1)[C@@H](c1ccc(-c3cccnc3)cc1)[C@@H]2CO	i	i	nt	i	nt	i
Fc1cnc(N2CCN(c3ccccc3)CC2)nc1N1CCN(c2ccccc2)CC1	30	i	i	i	i	i
CN(C)C(=O)CCc1ccc2c3c([nH]c2c1)[C@]1(C)[C@@H](C(=O)N2CCOCC2)C[C@H](CC(=O)NCc2ccco2)C(=O)N1CC3	i	i	i	i	i	i
c1cc(CNCC2CCCO2)ccn1 (configuration not stated)	i	i	43	i	nt	i
C[C@@H]1CCCCO[C@H](CN(C)C(=O)CCC(F)(F)F)[C@H](C)CN([C@@H](C)CO)C(=O)c2cc(NC(=O)Nc3ccc4c(c3)OCO4)ccc2O1	nt	i	i	26	i	i
O=C1CSC(c2ccccc2)N1c1cccc(Cl)c1 (configuration not stated)	nt	i	i	i	i	nt
Fc1ccc(CN2[C@@H]3CNC[C@H]2C3c2ccc(-c3ccncc3)cc2)cc1 (some centres not stated)	i	i	nt	i	nt	i
COc1ccccc1-c1ccc([C@H]2[C@@H](CO)N[C@@H]2CNC(=O)C2CCCC2)cc1	nt	i	nt	25	nt	i
Cc1ccc2nc(/C(C#N)=C/c3ccccc3C(=O)O)[nH]c2c1	i	i	i	i	i	i
Cc1ccc(CN2C(=O)CCC2(C)c2nnnn2Cc2ccccc2)cc1 (configuration not stated)	i	i	i	?	nt	i
